“Also recorded” adds a separate entry of the source.
Assays:
JUN = assay: Coiled-coil array vs JUN; type: binding, human; conditions: BZLF1 probe 1280 nM
CEBPA (C/EBPα) = conditions: cited from earlier work
FOS = assay: Coiled-coil array vs FOS; type: binding, human; conditions: BZLF1 probe 1280 nM
Outline: (§1)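 Leucine-zipper regions of human bZIPs and viral proteins were expressed in E. coli RP3098, purified denaturing via Ni-NTA then reverse-phase HPLC, and printed on aldehyde glass slides. The fluorescently labelled BZLF1 zipper was probed at 1280 nM in phosphate buffer with GdnHCl. Each measurement averaged 8 background-corrected spots and was reported as Sarray or arrayscore, −log(F/Fmax), with F as intensity minus the probe's median signal.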

[1] = system: 33 representative human bZIPs; assay: Coiled-coil array, panel of human bZIPs; type: binding
BZLF1 = assay: Coiled-coil array, BZLF1 self-association; type: binding, Epstein-Barr virus; conditions: BZLF1 leucine zipper; probe 1280 nM
CEBPA = assay: Coiled-coil array vs CEBPA; type: binding, human; conditions: BZLF1; leucine-zipper regions; probe 1280 nM
Outline: as §1

MAFG on MARE DNA = assay: Gel-shift with MAFG on MARE DNA; type: binding, human; conditions: MAFG 4 nM, HBZLZ 4, 40, 400, or 4000 nM
MAFB on MARE DNA = assay: Gel-shift with MAFB on MARE DNA; type: binding, human; conditions: MAFB 4 nM, HBZLZ 4, 40, 400, or 4000 nM
Q9DGW5 = conditions: other: circular dichroism

BZLF1: bZIP protein encoded by Epstein-Barr virus (LLQHYREVAAAKSSENDRLRLLLKQM; fluorescently labeled when used as solution probe on the arrays (dye and site not stated); left off: His tag (from the vector pDEST17, modified versions, and the Ni-NTA purification), end not stated,)
interaction on array (JUN): not observed to interact on the arrays | interaction with CEBPA (CEBPA (C/EBPα)): interact with many viral and cellular proteins including the human bZIP CEBPA (C/EBPα) | interaction on array (FOS): not observed to interact on the arrays | interaction with human bZIPs on array ([1]; BZLF1 leucine zipper, probe concentration 1280 nM, average of 8 spots): not to interact with any human bZIP peptides; also recorded: display almost exclusive homo-association | self-association on array (BZLF1): observed to self-associate strongly | interaction on array (CEBPA): this pairing was not observed in our array experiments

BZLF1CT: BZLF1 construct with the C-terminal extension (LLQHYREVAAAKSSENDRLRLLLKQMCPSLDVDSIIPRTPDVLHEDLLNF; fluorescently labeled when used as solution probe on the arrays (dye and site not stated))
interaction with human bZIPs on array ([1]; construct with the C-terminal extension): did not interact strongly with any human proteins

HBZLZ: leucine-zipper-only version of HBZ (DGYTRQLEGEVESLEAERRKLLQEKEDLMGEVNYWQGRLEAMWLQ; fluorescently labeled when used as solution probe on the arrays (dye and site not stated); left off: His tag (from the vector pDEST17, modified versions, and the Ni-NTA purification), end not stated,)
amount of MAFG bound to DNA (MAFG on MARE DNA): The amount of MAF protein bound to DNA was decreased, though a higher concentration of HBZLZ was required. No additional complex was detected | amount of MAFB bound to DNA (MAFB on MARE DNA): The amount of MAF protein bound to DNA was decreased, though a higher concentration of HBZLZ was required. No additional complex was detected

B1: MEQ bZIP domain (protein)
chain: KQKLERRRKRNRDAARRRRRKQTDYVDKLHEACEELQRANEHLRKEIRDLRTECTSLRVQLACH
Tm (homo-association) (Q9DGW5): for MEQ was 35.2 °C

Source: publication PMC2841013 (Biochemistry, 2010)
